Experiments:
[1] = Growth inhibition of human OVCAR4 cells at 10 uM after 48 hrs; assay type: functional; details: OVCAR-4, 48 h, read-out: GI
How it was run: (§1)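 Single-dose primary screen in the NCI 60 human tumour cell line panel, run at the NCI facility. The panel covers nine subpanels: leukaemia, non-small cell lung, colon, CNS, melanoma, ovarian, renal, prostate and breast. Read-out was percent growth of treated cells, shown as a mean graph and reported as percent growth inhibition.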

[2] = Growth inhibition of human EKVX cells at 10 uM after 48 hrs; assay type: functional; details: read-out: GI; how it was run: as §1
TK-10 = experiment: Growth inhibition of human TK10 cells at 10 uM after 48 hrs; assay type: functional; details: TK-10, 48 h, read-out: GI
How it was run: (§2)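 NCI 60-cell-line disease-oriented human tumor panel, single-dose primary screen at 10 µM. Data given as mean-graph percent growth of treated cells, reported as percent growth inhibition (GI %).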

U-251 = experiment: Growth inhibition of human U251 cells at 10 uM after 48 hrs; assay type: functional; details: U-251, 48 h, read-out: GI; how it was run: as §2
SR = experiment: Growth inhibition of human SR cells at 10 uM after 48 hrs; assay type: functional; details: read-out: GI; how it was run: as §2
[3] = Growth inhibition of human UO31 cells at 10 uM after 48 hrs; assay type: functional; details: UO-31, 48 h, read-out: GI; how it was run: as §2
[4] = Growth inhibition of human SF539 cells at 10 uM after 48 hrs; assay type: functional; details: SF-539, 48 h, read-out: GI; how it was run: as §2
NCI-H23 = experiment: Growth inhibition of human NCI-H23 cells at 10 uM after 48 hrs; assay type: functional; details: NCI-H23, 48 h, read-out: GI; how it was run: as §1
MOLT-4 = experiment: Growth inhibition of human MOLT4 cells at 10 uM after 48 hrs; assay type: functional; details: MOLT-4, 48 h, read-out: GI; how it was run: as §1
MDA-MB-231 = experiment: Growth inhibition of human MDA-MB-231 cells at 10 uM after 48 hrs; assay type: functional; details: MDA-MB-231, 48 h, read-out: GI; how it was run: as §1
[5] = Growth inhibition of human Hs 578T cells at 10 uM after 48 hrs; assay type: functional; details: read-out: GI; how it was run: as §1
SNB-75 = experiment: Growth inhibition of human SNB75 cells at 10 uM after 48 hrs; assay type: functional; details: SNB-75, 48 h, read-out: GI; how it was run: as §2
NCI-H322M = experiment: Growth inhibition of human NCI-H322M cells at 10 uM after 48 hrs; assay type: functional; details: read-out: GI; how it was run: as §1
NCI-H226 = experiment: Growth inhibition of human NCI-H226 cells at 10 uM after 48 hrs; assay type: functional; details: NCI-H226, 48 h, read-out: GI; how it was run: as §1
SF-295 = experiment: Growth inhibition of human SF295 cells at 10 uM after 48 hrs; assay type: functional; details: SF-295, 48 h, read-out: GI; how it was run: as §2
[6] = Growth inhibition of human RXF393 cells at 10 uM after 48 hrs; assay type: functional; details: RXF 393, 48 h, read-out: GI; how it was run: as §1
NCI-H522 = experiment: Growth inhibition of human NCI-H522 cells at 10 uM after 48 hrs; assay type: functional; details: NCI-H522, 48 h, read-out: GI; how it was run: as §1
K562 = experiment: Growth inhibition of human K562 cells at 10 uM after 48 hrs; assay type: functional; details: K562, 48 h, read-out: GI; how it was run: as §1
T47D = experiment: Growth inhibition of human T47D cells at 10 uM after 48 hrs; assay type: functional; details: read-out: GI; how it was run: as §2
SK-MEL-2 = experiment: Growth inhibition of human SK-MEL-2 cells at 10 uM after 48 hrs; assay type: functional; details: SK-MEL-2, 48 h, read-out: GI; how it was run: as §2
IGROV-1 = experiment: Growth inhibition of human IGROV1 cells at 10 uM after 48 hrs; assay type: functional; details: IGROV-1, 48 h, read-out: GI; how it was run: as §1
[7] = Growth inhibition of human OVCAR5 cells at 10 uM after 48 hrs; assay type: functional; details: OVCAR-5, 48 h, read-out: GI; how it was run: as §1
CAKI-1 = experiment: Growth inhibition of human CAKI-1 cells at 10 uM after 48 hrs; assay type: functional; details: CAKI-1, 48 h, read-out: GI; how it was run: as §1
SNB-19 = experiment: Growth inhibition of human SNB19 cells at 10 uM after 48 hrs; assay type: functional; details: SNB-19, 48 h, read-out: GI; how it was run: as §2
[8] = Growth inhibition of human NCI-ADR-RES cells at 10 uM after 48 hrs; assay type: functional; details: read-out: GI; how it was run: as §1
SK-OV-3 = experiment: Growth inhibition of human SKOV3 cells at 10 uM after 48 hrs; assay type: functional; details: SK-OV-3, 48 h, read-out: GI; how it was run: as §2
PC-3 = experiment: Growth inhibition of human PC3 cells at 10 uM after 48 hrs; assay type: functional; details: PC-3, 48 h, read-out: GI; how it was run: as §1
COLO 205 = experiment: Growth inhibition of human COLO205 cells at 10 uM after 48 hrs; assay type: functional; details: COLO 205, 48 h, read-out: GI; how it was run: as §1
A549 = experiment: Growth inhibition of human A549 cells at 10 uM after 48 hrs; assay type: functional; details: A549, 48 h, read-out: GI; how it was run: as §1
Dihydrofolate reductase = biological target: T1, Dihydrofolate reductase (Bos taurus, UniProt P00376); experiment: Inhibition of bovine liver DHFR measured for every 1 min of 10 mins
T1 sequence (P00376 whole entry): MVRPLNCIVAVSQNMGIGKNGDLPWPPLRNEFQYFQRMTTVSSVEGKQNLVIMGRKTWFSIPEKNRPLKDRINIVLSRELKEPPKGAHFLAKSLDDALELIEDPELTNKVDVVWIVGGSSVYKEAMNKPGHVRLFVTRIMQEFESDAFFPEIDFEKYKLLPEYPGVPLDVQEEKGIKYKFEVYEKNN

SF-268 = experiment: Growth inhibition of human SF268 cells at 10 uM after 48 hrs; assay type: functional; details: SF-268, 48 h, read-out: GI; how it was run: as §2
MCF7 = experiment: Growth inhibition of human MCF7 cells at 10 uM after 48 hrs; assay type: functional; details: MCF7, 48 h, read-out: GI; how it was run: as §1
LOX IMVI = experiment: Growth inhibition of human LOXIMVI cells at 10 uM after 48 hrs; assay type: functional; details: read-out: GI; how it was run: as §1
SW-620 = experiment: Growth inhibition of human SW620 cells at 10 uM after 48 hrs; assay type: functional; details: SW-620, 48 h, read-out: GI; how it was run: as §2
SK-MEL-28 = experiment: Growth inhibition of human SK-MEL-28 cells at 10 uM after 48 hrs; assay type: functional; details: SK-MEL-28, 48 h, read-out: GI; how it was run: as §2
CCRF-CEM = experiment: Growth inhibition of human CCRF-CEM cells at 10 uM after 48 hrs; assay type: functional; details: read-out: GI; how it was run: as §1
UACC-62 = experiment: Growth inhibition of human UACC62 cells at 10 uM after 48 hrs; assay type: functional; details: UACC-62, 48 h, read-out: GI; how it was run: as §2
HOP-62 = experiment: Growth inhibition of human HOP62 cells at 10 uM after 48 hrs; assay type: functional; details: HOP-62, 48 h, read-out: GI; how it was run: as §1

## COc1ccc(/C=C2\CCCC3=C(c4ccc(OC)cc4)Nc4ccccc4N=C32)cc1
[1]
  inhibition of growth at 10 µM: < 30%
[2]
  inhibition of growth at 10 µM: < 30%
TK-10
  inhibition of growth at 10 µM: < 30%
U-251
  inhibition of growth at 10 µM: < 30%
SR
  inhibition of growth at 10 µM: 46.1%
[3]
  inhibition of growth at 10 µM: < 30%
[4]
  inhibition of growth at 10 µM: < 30%
NCI-H23
  inhibition of growth at 10 µM: < 30%
MOLT-4
  inhibition of growth at 10 µM: < 30%
MDA-MB-231
  inhibition of growth at 10 µM: < 30%
[5]
  inhibition of growth at 10 µM: < 30%
SNB-75
  inhibition of growth at 10 µM: < 30%
NCI-H322M
  inhibition of growth at 10 µM: < 30%
NCI-H226
  inhibition of growth at 10 µM: < 30%
SF-295
  inhibition of growth at 10 µM: < 30%
[6]
  inhibition of growth at 10 µM: < 30%
NCI-H522
  inhibition of growth at 10 µM: 93.4%
K562
  inhibition of growth at 10 µM: 49.1%
T47D
  inhibition of growth at 10 µM: < 30%
SK-MEL-2
  inhibition of growth at 10 µM: < 30%
IGROV-1
  inhibition of growth at 10 µM: < 30%
[7]
  inhibition of growth at 10 µM: < 30%
CAKI-1
  inhibition of growth at 10 µM: < 30%
SNB-19
  inhibition of growth at 10 µM: < 30%
[8]
  inhibition of growth at 10 µM: < 30%
SK-OV-3
  inhibition of growth at 10 µM: < 30%
PC-3
  inhibition of growth at 10 µM: < 30%
COLO 205
  inhibition of growth at 10 µM: < 30%
A549
  inhibition of growth at 10 µM: < 30%
Dihydrofolate reductase
  IC50: 600 nM
SF-268
  inhibition of growth at 10 µM: < 30%
MCF7
  inhibition of growth at 10 µM: 44%
LOX IMVI
  inhibition of growth at 10 µM: 42.6%
SW-620
  inhibition of growth at 10 µM: < 30%
SK-MEL-28
  inhibition of growth at 10 µM: < 30%
CCRF-CEM
  inhibition of growth at 10 µM: < 30%
UACC-62
  inhibition of growth at 10 µM: 32%
HOP-62
  inhibition of growth at 10 µM: < 30%

## Cc1nc2c(c(-c3ccc(Cl)cc3)n1)CCC/C2=C\c1ccc(Cl)cc1
[1]
  inhibition of growth at 10 µM: < 30%
[2]
  inhibition of growth at 10 µM: < 30%
TK-10
  inhibition of growth at 10 µM: < 30%
U-251
  inhibition of growth at 10 µM: 44%
SR
  inhibition of growth at 10 µM: < 30%
[3]
  inhibition of growth at 10 µM: < 30%
[4]
  inhibition of growth at 10 µM: < 30%
NCI-H23
  inhibition of growth at 10 µM: < 30%
MOLT-4
  inhibition of growth at 10 µM: < 30%
MDA-MB-231
  inhibition of growth at 10 µM: < 30%
[5]
  inhibition of growth at 10 µM: < 30%
SNB-75
  inhibition of growth at 10 µM: < 30%
NCI-H322M
  inhibition of growth at 10 µM: < 30%
NCI-H226
  inhibition of growth at 10 µM: < 30%
SF-295
  inhibition of growth at 10 µM: < 30%
[6]
  inhibition of growth at 10 µM: < 30%
NCI-H522
  inhibition of growth at 10 µM: < 30%
K562
  inhibition of growth at 10 µM: < 30%
T47D
  inhibition of growth at 10 µM: < 30%
SK-MEL-2
  inhibition of growth at 10 µM: < 30%
IGROV-1
  inhibition of growth at 10 µM: < 30%
[7]
  inhibition of growth at 10 µM: < 30%
CAKI-1
  inhibition of growth at 10 µM: < 30%
SNB-19
  inhibition of growth at 10 µM: < 30%
[8]
  inhibition of growth at 10 µM: < 30%
SK-OV-3
  inhibition of growth at 10 µM: < 30%
PC-3
  inhibition of growth at 10 µM: < 30%
COLO 205
  inhibition of growth at 10 µM: < 30%
A549
  inhibition of growth at 10 µM: < 30%
SF-268
  inhibition of growth at 10 µM: < 30%
MCF7
  inhibition of growth at 10 µM: 68.7%
LOX IMVI
  inhibition of growth at 10 µM: 63.2%
SW-620
  inhibition of growth at 10 µM: < 30%
SK-MEL-28
  inhibition of growth at 10 µM: < 30%
CCRF-CEM
  inhibition of growth at 10 µM: < 30%
UACC-62
  inhibition of growth at 10 µM: < 30%
HOP-62
  inhibition of growth at 10 µM: < 30%

— ChEMBL document CHEMBL3112482, “Nonclassical antifolates, part 5. Benzodiazepine analogs as a new class of DHFR inhibitors: synthesis, antitumor testing and molecular modeling study” (Eur J Med Chem, 2014)
